MEKK2wt PB1 HTS: modulators of MEK5 binding to wildtype MEKK2, primary screen, biochemical, multiplex bead flow cytometry, Alexa488-MEK5. Mitogen-activated protein kinase kinase kinase 2 (Homo sapiens), Q9Y2U5. Alexa488-MEK5 binding to MEKK2 WT; actives lie on both sides. binding response (% of control), % at 10 µM. 290,000 tested, 1.1% active. AID 1531, 2009; in the data active = binding response below about 67% or above about 130%
ABCG2 inh: ABCG2 efflux pump inhibitors, primary screen, multiplex with ABCB1, IgMXP3 cells, flow cytometry; JC-1 efflux; inhibition, % at 6.6 µM; 190,000 tested, 0.1% active;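 active = inhibition above 80%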
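Test system: IgMXP3 cells (ABCG2) mixed with DDAO far-red-labelled CCRF-Adr cells (ABCB1). Reagent: JC-1 transporter substrate. Compound dosing: single test compound dose, 6.6 µM final. Times: 10 min compound exposure, 25 °C. Detection: flow cytometry of retained JC-1 fluorescence. Read-out basis: efflux inhibition in percent versus controls. Controls: nicardipine and DMSO wells.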
MEKK3 PB1 HTS: modulators of MEKK3-MEK5 PB1 binding, primary screen, biochemical, wildtype MEKK3, multiplex bead flow cytometry, Alexa488-MEK5. Mitogen-activated protein kinase kinase kinase 3 (Homo sapiens), Q99759. binding response (% of control), % at 10 µM. AID 1529, 2009. bead-based flow cytometry, Alexa488-MEK5 binding to MEKK3; actives lie on both sides; 0 = blocked by unlabeled MEK5, 100 = vehicle. 290,000 tested, 1.4% active;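 active = binding response more than 3 SD above or below the average of its plate-row segment, actives on both sides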;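 note: Alexa488 bead fluorescence after subtracting the streptavidin-only scavenger bead signal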
Target sequence (Q99759 whole entry, looked up): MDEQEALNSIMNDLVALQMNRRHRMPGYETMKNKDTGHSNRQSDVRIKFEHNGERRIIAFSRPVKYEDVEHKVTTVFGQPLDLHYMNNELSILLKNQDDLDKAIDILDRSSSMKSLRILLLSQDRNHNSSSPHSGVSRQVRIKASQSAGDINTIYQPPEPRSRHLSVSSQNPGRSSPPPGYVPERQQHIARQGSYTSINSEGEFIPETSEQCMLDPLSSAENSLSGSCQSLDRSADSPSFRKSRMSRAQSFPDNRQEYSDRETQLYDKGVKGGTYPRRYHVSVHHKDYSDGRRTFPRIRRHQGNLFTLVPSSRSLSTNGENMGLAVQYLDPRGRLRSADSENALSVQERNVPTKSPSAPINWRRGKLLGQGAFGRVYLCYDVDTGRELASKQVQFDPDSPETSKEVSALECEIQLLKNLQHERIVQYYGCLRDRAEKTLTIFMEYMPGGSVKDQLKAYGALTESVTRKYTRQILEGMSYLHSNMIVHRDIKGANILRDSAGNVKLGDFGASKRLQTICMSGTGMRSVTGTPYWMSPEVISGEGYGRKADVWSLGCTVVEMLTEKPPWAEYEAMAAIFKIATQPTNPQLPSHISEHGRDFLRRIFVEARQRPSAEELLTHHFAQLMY
MEKK2mut PB1 HTS: MEK5 binding signal on mutant MEKK2 PB1, primary screen, biochemical, multiplex bead flow cytometry, Alexa488-MEK5; AID 1530, 2009; 290,000 tested, 0.35% active; percent response, % at 10 µM; Alexa488-MEK5 binding to MEKK2 mutant; in the data active = percent response above about 24%, passing the limit was not always enough
WT yeast gro inh: growth inhibition of WT strain, primary screen, mitochondrial fusion inhibitor project, WT and mutant strains, chemical genetic; mitochondrial fusion phenotypic screen; inhibition, % at 10 µM; AID 1362, 2008; 190,000 tested, 2.1% active; in the data active = inhibition above about 58%; tested in S. cerevisiae
ABCB1 block: ABCB1 efflux pump inhibitors, primary screen, cell-based, multiplex, flow cytometry, ABCG2 counter-screen; CCRF-Adr cells, JC-1 efflux; inhibition, % at 6.6 µM; 190,000 tested, 0.067% active; AID 1326, 2008; in the data active = inhibition above about 40%;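 note: higher value means more JC-1 retained so stronger ABCB1 efflux block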
Numbers stand for hits; n = inactive; x = no result given; [ ] = remark or other dose. Sampled rows, rich in hits. Any-hit rate of the full collection: about 3.5%.

SMILES	MEKK2wt PB1 HTS	ABCG2 inh	MEKK3 PB1 HTS	MEKK2mut PB1 HTS	WT yeast gro inh	ABCB1 block
FC(F)(F)c1nc(-c2cccs2)ncc1-c1nnnn1-c1ccc(Cl)cc1	n	n	n	n	77	n
O=C(OCc1csc(-c2ccccc2)n1)c1cccs1	n	n	n	n	n	n
COc1cc2c(C(=O)NCc3ccc(C)o3)cn(CC(C)C)c(=O)c2cc1OC	n	n	n	n	74.5	n
O=C(O)c1ccc(NC(=O)c2cc3ccccc3o2)cc1	n	x	n	n	x	x
Cc1ccsc1C(=O)OCc1csc(-c2ccccc2)n1	n	n	n	n	67	n
CN(C)CCN(C(=O)c1ccc2c(c1)CCCC2)c1nc2c(F)cccc2s1	n	x	n	n	x	x
NS(=O)(=O)c1ccc(N/N=C2/CCCCC2C2CCCCC2)c([N+](=O)[O-])c1 (configuration not stated)	n	n	n	n	95.6	n
Fc1cccc(NC(=S)NNc2c3ccccc3nc3ccccc23)c1	n	n	n	n	75.7	n
CCOc1ccccc1NC(=O)CSc1nnc2ccc(-c3ccncc3)nn12	n	n	n	n	n	n
O=C1CCCC(O)=C1C=NCc1ccccc1	n	n	n	n	n	n
CN(CCCC[C@H](CNCc1ccc(-c2ccccc2)cc1)N1C[C@H](c2ccccc2)N(CCc2ccc(Cl)c(Cl)c2)C(=O)C1=O)Cc1ccc(-c2ccccc2)cc1	228.0	x	n	78.0	x	x
COc1ccc(N(C(=O)c2ccco2)S(=O)(=O)c2cc(Cl)c(Cl)cc2Cl)cc1	n	n	n	n	59	n
Cc1ccsc1C(=O)NCc1ccccc1Cl	n	x	n	n	x	x
CCOC(=O)C1=C(C)NC(=O)NC1c1ccc(OCC(=O)Nc2ccccc2)c(OC)c1 (configuration not stated)	n	n	n	n	n	n
O=C(NCCc1csc(-c2ccc(C(F)(F)F)cc2)n1)c1cccs1	n	n	n	n	n	n
Cc1cccc(C(=O)N(Cc2nc3ccccc3c(=O)[nH]2)C2CCCC2)c1	n	n	n	n	n	n
CC1CCc2c(C(=O)Oc3cccc(-n4cnnn4)c3)csc2C1 (configuration not stated)	n	n	n	n	61	n
CN(C)CCCN(C(=O)c1ccc(C(=O)c2ccccc2)cc1)c1nc2c(F)cccc2s1	143	x	n	n	x	x
O=C1NC2(CCN(Cc3ccccc3)CC2)Oc2ccccc21	n	n	n	n	n	n
CC1(C)CC(=O)c2c(O)cc(OCc3ccc([N+](=O)[O-])cc3)cc2O1	x	n	x	x	82.8	n
Cc1cccc(NCc2nc3ccccc3n2Cc2ccccc2)c1	n	n	n	n	75.4	n
O=C(/C=C1\NC2(CCCC2)Cc2ccccc21)C(=O)N/N=C/c1ccccc1O	n	n	174.0	n	n	n
Cc1ccc(Cn2c(Cc3ccccc3)nc3ccccc32)cc1	n	n	n	n	70.6	n
Cc1cccc(NC(=S)N/N=C2/CCCCc3ccccc32)c1	n	n	n	n	63	n
OCCNc1ncnc2c1c(-c1ccccc1)c(-c1ccccc1)n2Cc1ccco1	n	n	n	n	n	n
SMILES	MEKK2wt PB1 HTS	ABCG2 inh	MEKK3 PB1 HTS	MEKK2mut PB1 HTS	WT yeast gro inh	ABCB1 block
CCOC(=O)N1CCN(c2cc(=O)n(-c3cccc(C)c3)c(=O)[nH]2)CC1	n	n	n	n	n	n
NS(=O)(=O)c1ccc(N2N=C(c3ccc(Br)cc3)CC2c2ccc(F)cc2)cc1 (configuration not stated)	x	n	x	x	92.1	n
O=C(O)C(Cc1c[nH]c2ccccc12)NS(=O)(=O)c1ccc2ccccc2c1 (configuration not stated)	n	n	n	n	n	n
COc1ccccc1NC(=S)N(C(C)C)C(C)c1ccccn1 (configuration not stated)	n	n	n	n	n	n
C#CCOCCOCCOCCNc1nc(N2CCN(C(=O)C([C@@H](C)CC)n3cc(C(N)COC(=O)C(F)(F)F)nn3)CC2)nc(N2CCN(C(=O)C([C@@H](C)CC)n3cc(C(N)CC(C)C)nn3)CC2)n1 (some centres not stated)	n	x	n	n	x	x
c1ccc(-c2oc3ncnc(NCCCn4ccnc4)c3c2-c2ccccc2)cc1	n	n	n	n	72.5	n
CCc1ccc(CN(Cc2cccnc2)C(=O)/C=C/c2ccc(OC)cc2)cc1	138	x	n	32	x	x
Cc1ccc(NC2=C/C(=N\S(=O)(=O)c3cccs3)c3ccccc3C2=O)c(C)c1	n	n	n	n	96	n
CCCC[C@@H]1C[C@H]1[C@@H](NC(=O)c1cccs1)c1ccc(C(F)(F)F)cc1	n	x	n	n	x	x
CN(C)S(=O)(=O)c1ccc(C(=O)Nc2nnc(-c3ccc4c(c3)CCCC4)o2)cc1	n	n	n	n	68.5	n
CCOc1cc(/C=C2/SC(=S)NC2=O)ccc1OC(=O)c1ccco1	n	n	n	n	79	n
Cc1nnc(NC(=O)c2sc3nc(-c4cccs4)cc(C(F)(F)F)c3c2N)s1	n	n	n	n	70	n
C=CCSC1=N/C(=C\c2cccnc2)C(=O)N1c1ccc(OC)cc1	n	n	n	n	n	n
Cc1ccc(C(=O)/C=C/c2cn(CN3CCN(C)CC3)c3ccccc23)cc1	n	n	n	n	84.0	n
Cc1cc(C)n(-c2nnc(C)n2N)n1	n	n	n	n	n	n
Cc1cc(OCc2cc(C(=O)N(C)C(C)c3ccccn3)no2)cc(C)c1Cl (configuration not stated)	n	x	n	n	x	x
CCOc1ccc(CNC(=O)c2ccc(Sc3ccc(C)cc3)c(NC(C)=O)c2)cc1	n	n	n	n	n	n
COc1ccc(C(C)(C)C)cc1NC(=O)c1cncc(Br)c1	n	n	n	n	76	n
N=c1c2c(ncn1CCCO)Oc1cc(O)ccc1C2c1ccccc1 (configuration not stated)	-4.0	x	n	n	x	x
Cc1ccccc1C(=O)NC(=S)NCCC1=CCCCC1	n	n	n	n	71	n
CC1/C(=N/O)CC(c2ccccc2)NC1c1ccccc1 (configuration not stated)	n	n	n	n	n	n
O=C(CCc1ccccc1)Nc1nnc(-c2ccc3c(c2)CCCC3)o1	n	n	n	n	65.9	n
COC(=O)/C(=C(/F)Sc1cc(C)c(O)c(C)c1)C(F)(F)F	n	n	n	n	94	n
CC1(CCc2ccccc2)NC(=S)N(c2ccccc2)N1 (configuration not stated)	n	n	n	n	n	n

Compound activity: PubChem BioAssay, several laboratories
